We go through 16 compounds from ChEMBL document CHEMBL1641453, “Synthesis and evaluation of β-carboline derivatives as potential monoamine oxidase inhibitors” (Bioorg Med Chem, 2011).

SMILES strings stand for the structures.

The target of series [1] is T1, Amine oxidase [flavin-containing] B (Homo sapiens, UniProt P27338).
T1 sequence (P27338 whole entry): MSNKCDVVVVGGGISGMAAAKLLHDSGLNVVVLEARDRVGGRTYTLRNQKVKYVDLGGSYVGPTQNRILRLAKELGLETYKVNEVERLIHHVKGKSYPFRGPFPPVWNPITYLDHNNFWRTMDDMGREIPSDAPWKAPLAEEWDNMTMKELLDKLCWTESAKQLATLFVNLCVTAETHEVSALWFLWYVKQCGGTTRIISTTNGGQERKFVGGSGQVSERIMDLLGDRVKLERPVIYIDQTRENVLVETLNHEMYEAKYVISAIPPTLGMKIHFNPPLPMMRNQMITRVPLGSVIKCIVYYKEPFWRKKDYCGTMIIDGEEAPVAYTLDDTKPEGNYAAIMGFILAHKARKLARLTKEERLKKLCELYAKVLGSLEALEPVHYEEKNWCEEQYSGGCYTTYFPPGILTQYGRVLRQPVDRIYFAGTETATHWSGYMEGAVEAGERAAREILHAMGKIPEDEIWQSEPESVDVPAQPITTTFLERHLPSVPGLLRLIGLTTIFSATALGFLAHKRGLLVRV
Briefly: (§1) Inhibition of human recombinant MAO-B expressed in baculovirus-infected insect cells at 1 uM after 1 hr by two-step bioluminescent assay. Particulars: 1 h, 1 µM; call rule not given here. In outline:
(§2)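 Recombinant human MAO-B from baculovirus-infected insect cell microsomes (0.5 U/mg final) preincubated 2 min 30 s with compound, then luminogenic substrate at 15 µM final, 1 h at 37 °C. Luciferin detection reagent stops the reaction and luminescence is read after 20 min. Hepes 100 mM pH 7.5, 5% glycerol, 12.5% DMSO. Tested in triplicate; % inhibition from signal relative to no-compound control.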

Series [2] deals with T2, Amine oxidase [flavin-containing] A (Homo sapiens, UniProt P21397).
T2 sequence (P21397 whole entry): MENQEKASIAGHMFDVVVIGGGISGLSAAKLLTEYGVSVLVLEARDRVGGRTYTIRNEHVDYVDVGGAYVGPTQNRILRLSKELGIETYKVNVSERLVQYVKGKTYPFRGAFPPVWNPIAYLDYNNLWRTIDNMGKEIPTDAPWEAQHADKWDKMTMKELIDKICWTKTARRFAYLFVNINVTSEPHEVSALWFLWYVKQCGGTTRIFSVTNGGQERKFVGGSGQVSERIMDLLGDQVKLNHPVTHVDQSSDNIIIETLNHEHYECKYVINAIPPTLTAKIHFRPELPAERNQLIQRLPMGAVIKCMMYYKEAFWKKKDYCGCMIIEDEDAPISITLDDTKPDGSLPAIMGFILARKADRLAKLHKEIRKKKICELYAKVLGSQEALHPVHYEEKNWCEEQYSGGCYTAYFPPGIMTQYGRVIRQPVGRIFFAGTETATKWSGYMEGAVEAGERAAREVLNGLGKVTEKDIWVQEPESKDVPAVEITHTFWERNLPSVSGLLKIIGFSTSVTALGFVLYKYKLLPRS
The series is described as follows: Inhibition of human recombinant MAO-A expressed in baculovirus-infected insect cells after 1 hr by two-step bioluminescent assay.

Series [3] deals with T3, MAO-B (amine oxidase [flavin-containing] B) (Homo sapiens, UniProt P27338).
T3 sequence (P27338 whole entry): T1 sequence (P27338 whole entry)
The description is as §1. In a few lines: as §2

Series [4] deals with T1, Amine oxidase [flavin-containing] B. The series is described as follows: Inhibition of human recombinant MAO-B expressed in baculovirus-infected insect cells after 1 hr by two-step bioluminescent assay. In outline: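 Recombinant human MAO-B microsomes from baculovirus-infected insect cells, 0.5 U/mg final. Enzyme preincubated with compound 2 min 30 s at 37 °C, then luminogenic luciferin-derivative substrate added (15 µM final). Luciferin detection reagent stops the reaction; luminescence read 20 min later. Buffer 100 mM Hepes pH 7.5 with 5% glycerol, DMSO 12.5% final. Screened at 10 and 1 µM in triplicate; IC50 from sigmoidal fit.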

For the compound `Cc1nccc2c1[nH]c1cc(OCCO)ccc12`, the “inhibition (INH)” value in series [1] is “Not Active”. In series [2], the Ki worked out at 28.4 nM.
For the compound `C=CCOc1ccc2c(c1)[nH]c1c(C)nccc12`, in series [1], the “inhibition (INH)” value was “Not Active”. In addition, the Ki in series [2] was 5 nM.
On to `Cc1nccc2c1[nH]c1cc(OCC(C)C)ccc12`, for which the inhibition at 1 h, 1 µM in series [3] came out at 14%. Besides, the Ki in series [2] turned out to be 3.9 nM.
For `COCCOc1ccc2c(c1)[nH]c1c(C)nccc12`, in series [1], the “inhibition (INH)” value is “Not Active”. For the same compound, the Ki in series [2] turned out to be 29.5 nM.
With `Cc1nccc2c1[nH]c1cc(OCCCC(F)(F)F)ccc12`, in series [3], the inhibition at 1 h, 1 µM came out at 24%. The Ki in series [2] is 3.6 nM.
Take `Cc1nccc2c1[nH]c1cc(OCC3CCCCC3)ccc12`: the figures for the inhibition constant Ki in series [4] and in series [2] were 222 nM and 4.3 nM, respectively.
Turning to `Cc1nccc2c1[nH]c1cc(OCc3ccccc3)ccc12`, the inhibition at 1 h, 1 µM in series [3] was 42%. In addition, the Ki in series [2] turned out to be 12.6 nM.
For `Cc1nccc2c1[nH]c1cc(OCCc3ccccc3)ccc12` the same measures were 39% and 5 nM.
In the case of `Cc1nccc2c1[nH]c1cc(OCc3ccccn3)ccc12`, in series [1], the “inhibition (INH)” value is recorded as “Not Active”. In addition, in series [2], the Ki worked out at 500 nM.
As to `Cc1nccc2c1[nH]c1cc(OCc3cccnc3)ccc12`, in series [1], the “inhibition (INH)” value is “Not Active”. Besides, in series [2], the Ki stood at 24.9 nM.
As to `Cc1nccc2c1[nH]c1cc(OCc3ccncc3)ccc12`, the “inhibition (INH)” value in series [1] was “Not Active”. Moreover, the Ki in series [2] worked out at 35.4 nM.
With `Cc1nccc2c1[nH]c1cc(OCc3ccc4ccccc4c3)ccc12`, the “inhibition (INH)” value in series [1] is “Not Active”. The Ki in series [2] amounted to 100 nM.
Turning to `Cc1nccc2c1[nH]c1cc(OCCN(C)C)ccc12`, the “inhibition (INH)” value in series [1] is reported as “Not Active”. The Ki in series [2] stood at 1020 nM.
`Cc1nccc2c1[nH]c1cc(OCCCN(C)C)ccc12`: the “inhibition (INH)” value in series [1] is “Not Active”. In addition, the Ki in series [2] was found to be 684 nM.
Regarding `Cc1nccc2c1[nH]c1cc(OCCN3CCOCC3)ccc12`, the “inhibition (INH)” value in series [1] was “Not Active”. For the same compound, in series [2], the Ki was determined as 256 nM.
For the compound `COc1ccc2c(c1)[nH]c1c(C)nccc12` [HARMINE], the Ki in series [4] was 121000 nM.
